Reference: ChEMBL document CHEMBL1275303, “Synthesis and antimicrobial activity of 2-substituted [4-(1,3,4-oxadiazol-2-yl methyl)] phthalazin-1(2H)-one derivatives” (2010)

How the values were obtained:
[1] = test system: Chrysosporium keratinophilum; test: Antimicrobial activity against Chrysosporium keratinophilum at 100 ug/mL after 72 hrs by well plate method; type: functional; conditions: read-out: IZ
In short: (§1)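 Antifungal well-plate assay on Sabouraud dextrose agar using a 72 h old broth culture of the fungal strain. Wells were filled with compound dissolved in DMSO (100 or 50), and the zone of inhibition around each well was measured. […] served as reference.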

Escherichia coli [2] = test: Antimicrobial activity against Escherichia coli at 50 ug/mL after 24 hrs by well plate method; type: functional; conditions: read-out: IZ
In short: (§2)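 Agar well diffusion in nutrient agar. About 1 cm³ of a 24 h broth culture was placed in sterile dishes, and molten agar at 45 °C was poured over it and set. 6 mm wells were bored and filled with compound in DMSO (100 or 50). Plates were incubated 24 h at 37 °C, and the inhibition zone was read in mm. Duplicate runs, with standard deviation; amoxicillin as reference.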

Staphylococcus aureus [3] = test: Antimicrobial activity against Staphylococcus aureus at 100 ug/mL after 24 hrs by well plate method; type: functional; conditions: read-out: IZ; in short: as §2
[4] = test system: Chrysosporium keratinophilum; test: Antimicrobial activity against Chrysosporium keratinophilum at 50 ug/mL after 72 hrs by well plate method; type: functional; conditions: read-out: IZ; in short: as §1
Candida albicans [5] = test: Antimicrobial activity against Candida albicans at 100 ug/mL after 72 hrs by well plate method; type: functional; conditions: read-out: IZ; in short: as §1
Candida albicans [6] = test: Antimicrobial activity against Candida albicans at 50 ug/mL after 72 hrs by well plate method; type: functional; conditions: read-out: IZ; in short: as §1
Nannizzia gypsea [7] = test: Antimicrobial activity against Microsporum gypseum at 100 ug/mL after 72 hrs by well plate method; type: functional; conditions: read-out: IZ; in short: as §1
Nannizzia gypsea [8] = test: Antimicrobial activity against Microsporum gypseum at 50 ug/mL after 72 hrs by well plate method; type: functional; conditions: read-out: IZ; in short: as §1
Aspergillus flavus [9] = test: Antimicrobial activity against Aspergillus flavus at 100 ug/mL after 72 hrs by well plate method; type: functional; conditions: read-out: IZ
Aspergillus flavus [10] = test: Antimicrobial activity against Aspergillus flavus at 50 ug/mL after 72 hrs by well plate method; type: functional; conditions: read-out: IZ
Staphylococcus aureus [11] = test: Antimicrobial activity against Staphylococcus aureus at 50 ug/mL after 24 hrs by well plate method; type: functional; conditions: read-out: IZ; in short: as §2
Bacillus subtilis [12] = test: Antimicrobial activity against Bacillus subtilis at 100 ug/mL after 24 hrs by well plate method; type: functional; conditions: read-out: IZ; in short: as §2
Bacillus subtilis [13] = test: Antimicrobial activity against Bacillus subtilis at 50 ug/mL after 24 hrs by well plate method; type: functional; conditions: read-out: IZ; in short: as §2
Salmonella typhi [14] = test: Antimicrobial activity against Salmonella typhi at 50 ug/mL after 24 hrs by well plate method; type: functional, Salmonella enterica subsp. enterica serovar Typhi; conditions: Salmonella enterica, read-out: IZ
In short: (§3)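 Agar well diffusion in nutrient agar: about 1 cm³ of a 24 h broth culture placed in a sterile dish, molten agar at 45 °C poured over it and allowed to set. 6 mm holes cut with a sterile cork borer and filled with compound solution in DMSO. Incubated 24 h at 37 °C; inhibition zone diameter read in mm. Run in duplicate, standard deviation calculated.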

Salmonella typhi [15] = test: Antimicrobial activity against Salmonella typhi at 100 ug/mL after 24 hrs by well plate method; type: functional, Salmonella enterica subsp. enterica serovar Typhi; conditions: Salmonella enterica, read-out: IZ; in short: as §3
Escherichia coli [16] = test: Antimicrobial activity against Escherichia coli at 100 ug/mL after 24 hrs by well plate method; type: functional; conditions: read-out: IZ; in short: as §2

SMILES | zone of inhibition at 100 µg/mL [1] | zone of inhibition at 50 µg/mL (Escherichia coli [2]) | zone of inhibition at 100 µg/mL (Staphylococcus aureus [3]) | zone of inhibition at 50 µg/mL [4] | zone of inhibition at 100 µg/mL (Candida albicans [5]) | zone of inhibition at 50 µg/mL (Candida albicans [6]) | zone of inhibition at 100 µg/mL (Nannizzia gypsea [7]) | zone of inhibition at 50 µg/mL (Nannizzia gypsea [8]) | zone of inhibition at 100 µg/mL (Aspergillus flavus [9]) | zone of inhibition at 50 µg/mL (Aspergillus flavus [10]) | zone of inhibition at 50 µg/mL (Staphylococcus aureus [11]) | zone of inhibition at 100 µg/mL (Bacillus subtilis [12]) | zone of inhibition at 50 µg/mL (Bacillus subtilis [13]) | zone of inhibition at 50 µg/mL (Salmonella typhi [14]) | zone of inhibition at 100 µg/mL (Salmonella typhi [15]) | zone of inhibition at 100 µg/mL (Escherichia coli [16])
O=c1c2ccccc2c(Cc2nnc(-c3ccc(Cl)cc3)o2)nn1Cc1cnc(Cl)s1 | 4.5 mm | 5 mm | 10 mm | 2 mm | 6.5 mm | 3 mm | 4 mm | 1 mm | 5 mm | 2.5 mm | 7 mm | 5.5 mm | 3 mm | 5 mm | 9.5 mm | 9 mm
O=c1c2ccccc2c(Cc2nnc(-c3ccc(Cl)cc3)o2)nn1Cc1ccc(Cl)nc1 | 3 mm | 5 mm | 4.5 mm | 1 mm | 5.5 mm | 3 mm | 4 mm | 1 mm | 5 mm | 2.5 mm | 1 mm | 7 mm | 3.5 mm | 4 mm | 7.5 mm | 8 mm
Cc1ncc([N+](=O)[O-])n1CCO [METRONIDAZOLE] | 14 mm | – | – | 11 mm | 19.5 mm | 15 mm | 17 mm | 14 mm | 17.5 mm | 13.5 mm | – | – | – | – | – | –
CC1(C)S[C@@H]2[C@H](NC(=O)[C@H](N)c3ccc(O)cc3)C(=O)N2[C@H]1C(=O)O [AMOXICILLIN] | – | 15 mm | 16.5 mm | – | – | – | – | – | – | – | 12.5 mm | 14.5 mm | 10.5 mm | 12 mm | 20.5 mm | 18.5 mm
O=c1c2ccccc2c(Cc2nnc(C3CC3)o2)nn1Cc1ccc(Cl)nc1 | 2.5 mm | 7 mm | 4.5 mm | 0.5 mm | 8.5 mm | 5.5 mm | 7.5 mm | 4.5 mm | 5 mm | 2.5 mm | 1 mm | 6.5 mm | 4 mm | 3 mm | 6 mm | 11.5 mm
Cc1nnc(Cc2nn(CCN3CCOCC3)c(=O)c3ccccc23)o1 | 0 mm | 0 mm | 3.5 mm | 0 mm | 2.5 mm | 1 mm | 3.5 mm | 0 mm | 3.5 mm | 1 mm | 0 mm | 1 mm | 0 mm | 1.5 mm | 4.5 mm | 2.5 mm
O=c1c2ccccc2c(Cc2nnc(-c3ccsc3)o2)nn1Cc1ccc(Cl)nc1 | 10.5 mm | 10 mm | 11.5 mm | 6.5 mm | 7.5 mm | 5.5 mm | 11 mm | 6.5 mm | 7.5 mm | 4 mm | 7 mm | 6 mm | 4 mm | 10 mm | 15.5 mm | 15.5 mm
Cc1nnc(Cc2nn(Cc3ccc(Cl)nc3)c(=O)c3ccccc23)o1 | 0 mm | 1.5 mm | 1.5 mm | 0 mm | 3.5 mm | 1 mm | 2 mm | 0 mm | 5 mm | 1 mm | 0 mm | 0 mm | 0 mm | 1 mm | 2.5 mm | 3.5 mm
Cc1ccccc1-c1nnc(Cc2nn(Cc3cnc(Cl)s3)c(=O)c3ccccc23)o1 | 3.5 mm | 6 mm | 2 mm | 0 mm | 3.5 mm | 0 mm | 3 mm | 1 mm | 2 mm | 1 mm | 0 mm | 5 mm | 2 mm | 3 mm | 5 mm | 6 mm
O=c1c2ccccc2c(Cc2nnc(C(F)(F)F)o2)nn1Cc1cnc(Cl)s1 | 5.5 mm | 3 mm | 7 mm | 2 mm | 3.5 mm | 0.5 mm | 5.5 mm | 3 mm | 4.5 mm | 1.5 mm | 4 mm | 5 mm | 3 mm | 3 mm | 5.5 mm | 6.5 mm
O=c1c2ccccc2c(Cc2nnc(-c3ccsc3)o2)nn1CCN1CCOCC1 | 6.5 mm | 3.5 mm | 5 mm | 3.5 mm | 7.5 mm | 4.5 mm | 10.5 mm | 7.5 mm | 9.5 mm | 6.5 mm | 3.5 mm | 6 mm | 3 mm | 4.5 mm | 7.5 mm | 8.5 mm
O=c1c2ccccc2c(Cc2nnc(-c3ccc(Cl)nc3)o2)nn1Cc1cnc(Cl)s1 | 8.5 mm | 8 mm | 7 mm | 5.5 mm | 10.5 mm | 9.5 mm | 7.5 mm | 4 mm | 8 mm | 4 mm | 4 mm | 6 mm | 4 mm | 3 mm | 5 mm | 12 mm
Cc1nnc(Cc2nn(Cc3cnc(Cl)s3)c(=O)c3ccccc23)o1 | 2.5 mm | 2.5 mm | 1 mm | 0 mm | 2.5 mm | 1 mm | 3.5 mm | 0 mm | 3 mm | 1 mm | 0 mm | 3 mm | 1 mm | 2.5 mm | 4.5 mm | 5.5 mm
O=c1c2ccccc2c(Cc2nnc(-c3ccc(F)cc3)o2)nn1CCN1CCOCC1 | 5.5 mm | 0 mm | 1 mm | 2.5 mm | 5.5 mm | 2.5 mm | 7.5 mm | 4 mm | 4 mm | 2 mm | 0 mm | 6 mm | 3 mm | 3.5 mm | 5 mm | 2 mm
